Test results taken from ChEMBL document CHEMBL1123389, “3-Hydroxy-3-methylglutaryl-coenzyme A reductase inhibitors. 2. Structural modification of 7-(substituted aryl)-3,5-dihydroxy-6-heptenoic acids and their lactone derivatives” (J Med Chem, 1986).

What was measured:
[1] = target: T1, 3-hydroxy-3-methylglutaryl-coenzyme A reductase (Rattus norvegicus, UniProt P51639); assay: Inhibition of solubilized, partially purified rat liver HMG-CoA reductase
T1 sequence (P51639 whole entry): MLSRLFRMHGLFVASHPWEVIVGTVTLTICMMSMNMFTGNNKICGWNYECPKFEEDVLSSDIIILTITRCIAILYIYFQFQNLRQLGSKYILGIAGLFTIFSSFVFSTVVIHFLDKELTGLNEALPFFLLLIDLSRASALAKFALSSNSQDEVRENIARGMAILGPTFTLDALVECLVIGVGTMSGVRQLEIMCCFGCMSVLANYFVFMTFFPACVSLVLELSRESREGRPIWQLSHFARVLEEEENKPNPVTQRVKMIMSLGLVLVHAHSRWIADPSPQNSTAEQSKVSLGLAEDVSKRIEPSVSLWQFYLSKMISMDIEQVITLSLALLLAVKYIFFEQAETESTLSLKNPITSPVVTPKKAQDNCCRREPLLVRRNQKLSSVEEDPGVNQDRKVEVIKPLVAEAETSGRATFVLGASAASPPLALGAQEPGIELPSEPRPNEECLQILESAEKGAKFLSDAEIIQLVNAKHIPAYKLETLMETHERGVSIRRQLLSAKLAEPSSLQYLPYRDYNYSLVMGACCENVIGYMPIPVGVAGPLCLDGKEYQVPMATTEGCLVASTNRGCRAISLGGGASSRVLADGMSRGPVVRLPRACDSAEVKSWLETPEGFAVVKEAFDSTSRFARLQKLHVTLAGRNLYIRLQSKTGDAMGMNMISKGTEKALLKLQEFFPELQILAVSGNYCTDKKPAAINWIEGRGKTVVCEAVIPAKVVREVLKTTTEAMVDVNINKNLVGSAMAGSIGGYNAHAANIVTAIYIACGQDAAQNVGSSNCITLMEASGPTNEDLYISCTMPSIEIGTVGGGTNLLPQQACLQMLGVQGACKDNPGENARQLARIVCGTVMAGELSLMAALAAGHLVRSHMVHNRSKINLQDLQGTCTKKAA
Outline: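 Enzyme solubilized from fresh microsomes and purified through the second ammonium sulfate precipitation. It was diluted in 100 mM phosphate, pH 7.2, to give 50 000–60 000 dpm per 100 μL in control. Assay mix (0.8 mL): phosphate pH 7.2 100 mM, MgCl2 3 mM, NADP 3 mM, glucose 6-phosphate 10 mM, G6PDH 3 units, glutathione 50 mM, [14C]HMG-CoA 0.2 mM. Compounds were added as dihydroxy acid Na salts at multiple concentrations. Incubation ran 40 min at 37 °C, stopped with HCl, then lactonized. [14C]mevalonolactone was separated on Bio-Rex 5 and counted. IC50 came from a least-squares line of % inhibition vs concentration.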

[2] = target: T2, 3-hydroxy-3-methylglutaryl-coenzyme A reductase (Rattus norvegicus) (UniProt P51639); assay: Relative potency to inhibit solubilized, partially purified rat liver HMG-CoA reductase compared with that of compactin.
T2 sequence (whole entry): T1 sequence (P51639 whole entry)

| Compound | IC50 [1] [µM] | Relative potency [2] |
| --- | --- | --- |
| O=C1C[C@H](O)CC(CCc2c(O)cc(Cl)cc2Cl)O1 (some centres not stated) | 7.9 | 0.2 |
| O=C1C[C@H](O)CC(CCc2c(Cl)cc(Cl)cc2OCc2ccccc2F)O1 (some centres not stated) | 0.15 | 10 |
| C=CCOc1cc(Cl)cc(Cl)c1/C=C/[C@@H]1C[C@@H](O)CC(=O)O1 | 0.76 | 3.2 |
| O=C1C[C@H](O)C[C@@H](/C=C/c2ccccc2)O1 | 284 | 0.004 |
| O=C1C[C@H](O)C[C@@H](/C=C/c2c(Cl)cc(Cl)cc2OCCc2ccccc2)O1 | 0.48 | 5 |
| O=C1C[C@H](O)C[C@@H](/C=C/c2c(Cl)cc(Cl)cc2OCc2cccs2)O1 | 0.6 | 3 |
| O=C1C[C@H](O)C[C@@H](CCc2c(Cl)cc(Cl)cc2OCc2ccccc2)O1 (stereo in doubt; 8a(-)) [listing 1 of 2 here] | – | 0.25 |
| O=C1C[C@H](O)C[C@@H](CCc2c(Cl)cc(Cl)cc2OCc2ccccc2)O1 (stereo in doubt; 8a(+)) [listing 1 of 2 here] | 0.068 | – |
| O=C1C[C@H](O)C[C@@H](/C=C/c2c(Cl)cc(Cl)cc2OCc2ccco2)O1 | 0.6 | 3 |
| CSCOc1cc(Cl)cc(Cl)c1/C=C/[C@@H]1C[C@@H](O)CC(=O)O1 | 0.76 | 2.1 |
| CCCCCOc1cc(Cl)cc(Cl)c1/C=C/[C@@H]1C[C@@H](O)CC(=O)O1 | 1 | 2.4 |
| O=C1C[C@H](O)C[C@@H](/C=C/c2c(Cl)cc(Cl)cc2OCc2cccc3ccccc23)O1 | 4.4 | 0.4 |
| O=C1C[C@H](O)C[C@@H](/C=C/c2c(Cl)cc(Cl)cc2OCc2cccc(F)c2)O1 | 0.58 | 3.4 |
| COCCOCOc1cc(Cl)cc(Cl)c1/C=C/[C@@H]1C[C@@H](O)CC(=O)O1 | 11 | 0.4 |
| O=C1C[C@H](O)C[C@@H](/C=C/c2ccccc2-c2ccccc2)O1 | 3 | 0.63 |
| O=C1C[C@H](O)C[C@@H](/C=C/c2c(Cl)cc(Cl)cc2OCc2ccc(F)cc2F)O1 | 0.2 | 7.5 |
| O=C1C[C@H](O)C[C@@H](/C=C/c2cccc(Cl)c2Cl)O1 | 64.4 | 0.017 |
| O=C1C[C@H](O)C[C@@H](CCc2c(Cl)cc(Cl)cc2OCc2ccc(F)cc2)O1 (stereo in doubt; 66(+)) [listing 1 of 2 here] | 0.05 | – |
| O=C1C[C@H](O)C[C@@H](/C=C/c2c(Cl)cc(Cl)cc2OC/C=C/c2ccccc2)O1 | 1.9 | 1.1 |
| O=C1C[C@H](O)C[C@@H](/C=C/c2c(Cl)cc(Cl)cc2OCc2c(F)c(F)c(F)c(F)c2F)O1 | 0.7 | 2.3 |
| O=C1C[C@H](O)CC(CCc2c(Cl)cc(Cl)cc2OCC2CCCCC2)O1 (some centres not stated) | 0.75 | 4.4 |

| Compound | IC50 [1] [µM] | Relative potency [2] |
| --- | --- | --- |
| O=C1C[C@H](O)CC(CCc2c(Cl)cc(Cl)cc2Oc2ccccc2)O1 (some centres not stated) | 0.33 | 4.5 |
| O=C1C[C@H](O)C[C@@H](CCc2c(Cl)cc(Cl)cc2OCc2ccccc2)O1 (racemic) [listing 1 of 2 here] | 0.2 | – |
| O=C1C[C@H](O)C[C@@H](/C=C/c2c(Cl)cc(Cl)cc2OCc2cc[n+]([O-])cc2)O1 | 117 | 0.016 |
| Cc1cc(OCc2ccccc2)cc(C)c1/C=C/[C@@H]1C[C@@H](O)CC(=O)O1 | 0.62 | 3.7 |
| O=C1C[C@H](O)C[C@@H](CCc2c(Cl)cc(Cl)cc2OCc2ccc(F)cc2)O1 (stereo in doubt; 66) [listing 1 of 2 here] | – | 38 |
| O=C1C[C@H](O)C[C@@H](/C=C/c2ccc(-c3ccccc3)cc2)O1 | 55 | – |
| COc1ccc(COc2cc(Cl)cc(Cl)c2/C=C/[C@@H]2C[C@@H](O)CC(=O)O2)cc1 | 2.6 | 0.8 |
| O=C1C[C@H](O)C[C@@H](/C=C/c2c(Cl)cc(Cl)cc2OCCOc2ccc(Cl)cc2)O1 | 1 | 3.3 |
| O=C1C[C@H](O)C[C@@H](/C=C/c2c(Cl)cccc2Cl)O1 | 7.9 | 0.14 |
| O=C1C[C@H](O)C[C@@H](/C=C/c2c(Cl)cc(Cl)cc2OCc2ccccc2)O1 (racemic) | 0.43 | 3.5 |
| O=C1C[C@H](O)C[C@@H](/C=C/c2ccccc2Cl)O1 | 7.4 | 0.15 |
| O=C1C[C@H](O)C[C@@H](CCc2c(Cl)cc(Cl)cc2OCc2ccccc2)O1 (stereo in doubt; 8a(-)) [listing 2 of 2 here] | 5.2 | – |
| CC(CCOc1cc(Cl)cc(Cl)c1/C=C/[C@@H]1C[C@@H](O)CC(=O)O1)CC(C)(C)C (some centres not stated) | 38 | 0.09 |
| Cc1ccc(/C=C/[C@@H]2C[C@@H](O)CC(=O)O2)c(C)c1 | 29.9 | – |
| O=C1C[C@H](O)CC(CCc2c(Cl)cc(Cl)cc2OCc2ccc(C(F)(F)F)cc2)O1 (some centres not stated) | 13 | 0.16 |
| O=C1C[C@H](O)C[C@@H](CCc2c(Cl)cc(Cl)cc2OCc2ccc(F)cc2)O1 (stereo in doubt; 66) [listing 2 of 2 here] | 0.076 | – |
| Cc1ccc(COc2cc(Cl)cc(Cl)c2/C=C/[C@@H]2C[C@@H](O)CC(=O)O2)cc1 | 4.9 | 0.3 |
| O=C1C[C@H](O)C[C@@H](CCc2c(Cl)cc(Cl)cc2OCc2ccccc2)O1 (racemic) [listing 2 of 2 here] | – | 12 |
| N#Cc1ccc(COc2cc(Cl)cc(Cl)c2/C=C/[C@@H]2C[C@@H](O)CC(=O)O2)cc1 | 2 | 1.25 |
| O=C1C[C@H](O)C[C@@H](/C=C/c2c(Cl)cc(Cl)cc2OCc2cccnc2)O1 | 3.4 | 0.6 |
| O=C1C[C@H](O)C[C@@H](/C=C/c2c(Cl)cc(Cl)cc2OCCCc2ccccc2)O1 | 1.45 | 1.6 |

| Compound | IC50 [1] [µM] | Relative potency [2] |
| --- | --- | --- |
| O=C1C[C@H](O)C[C@@H](/C=C/c2c(Cl)cc(Cl)cc2OCc2ccncc2)O1 | 3.7 | 0.6 |
| O=C1C[C@H](O)C[C@@H](/C=C/c2c(Cl)cc(Cl)cc2Oc2ccccc2)O1 | 1.1 | 1.4 |
| O=C1C[C@H](O)C[C@@H](/C=C/c2c(Cl)cc(Cl)cc2OCc2ccc(Cl)cc2)O1 | 2.5 | 1.7 |
| O=C1C[C@H](O)C[C@@H](/C=C/c2ccc(Cl)cc2Cl)O1 | – | 0.08 |
| O=C1C[C@H](O)C[C@@H](/C=C/c2c(Cl)cc(OCc3ccccc3)cc2Cl)O1 | 0.45 | 4 |
| O=C1C[C@H](O)C[C@@H](/C=C/c2c(Cl)cc(Cl)cc2OCCC23CC4CC(CC(C4)C2)C3)O1 | 3 | 0.7 |
| O=C1C[C@H](O)C[C@@H](/C=C/c2c(Cl)cc(OCc3ccc(F)cc3)cc2Cl)O1 | 0.67 | 2.7 |
| O=C1C[C@H](O)C[C@@H](/C=C/c2ccc(OCc3ccc(F)cc3)c(Cl)c2Cl)O1 | 17 | 0.12 |
| O=C1C[C@H](O)C[C@@H](CCc2c(Cl)cc(Cl)cc2OCc2ccc(F)cc2)O1 (stereo in doubt; 66(+)) [listing 2 of 2 here] | – | 58 |
| CCCCCOc1c(Cl)cc(Cl)cc1/C=C/[C@@H]1C[C@@H](O)CC(=O)O1 | 13 | – |
| O=C1C[C@H](O)C[C@@H](/C=C/c2c(Cl)cc(Cl)cc2OCc2ccc(F)cc2)O1 | 0.2 | 7.5 |
| O=C1C[C@H](O)C[C@@H](CCc2c(Cl)cc(Cl)cc2OCc2ccccc2)O1 (stereo in doubt; 8a(+)) [listing 2 of 2 here] | – | 19.1 |
| O=C1C[C@H](O)C[C@@H](/C=C/c2c(Cl)cc(Cl)cc2OCc2ccccn2)O1 | 1.2 | 1.8 |
| O=C1C[C@H](O)C[C@@H](/C=C/c2ccc(Cl)c(Cl)c2)O1 | 35 | – |
| O=C1C[C@H](O)CC(CCc2c(Cl)cc(Cl)cc2OCc2cccc(F)c2)O1 (some centres not stated) | 0.21 | 8 |
| O=C1C[C@H](O)C[C@@H](/C=C/c2c(Cl)cc(Cl)cc2OC(c2ccccc2)c2ccccc2)O1 | 6.3 | 0.7 |
| O=C1C[C@H](O)C[C@@H](/C=C/c2c(Cl)cc(Cl)cc2OCc2ccccc2F)O1 | 0.51 | 5.9 |
| O=C1C[C@H](O)C[C@@H](/C=C/c2c(Cl)cc(Cl)cc2OCc2ccc[n+]([O-])c2)O1 | 122 | 0.016 |
| O=C1C[C@H](O)C[C@@H](CCc2c(Cl)cc(Cl)cc2COc2ccccc2)O1 | 0.39 | 6 |
